Results as given in ChEMBL document CHEMBL3352181, “Novel phenyl and pyridyl substituted derivatives of isoindolines: Synthesis, antitumor activity and DNA binding features” (Eur J Med Chem, 2014).
Calls of active or inactive are those of the source. The calls are words filed in the database; no cut-off is given here.

Key:
HepG2 [1] = test: Induction of cell cycle arrest on human HepG2 cells assessed as accumulation at subG1 phase at 20 uM after 24 hrs by propidium iodide staining based flow cytometry (reference value: 2.9 +/- 1.1%); format: functional
Summary of the method: (§1)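 HepG2 or SW620 cells were seeded at 25000 per well. After 24 h they were treated, then harvested 24 or 48 h later. Attached cells were trypsinized, pooled with floating cells, PBS-washed and fixed in 70% ethanol. Cells were stained with PI 1 µg/mL plus RNase A 0.2 µg/mL, and 10 000 events were acquired by flow cytometry. Phase percentages come from DNA histograms, in duplicate, with ANOVA at p < 0.05.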

HepG2 [2] = test: Induction of cell cycle arrest on human HepG2 cells assessed as accumulation at subG1 phase at 50 uM after 24 hrs by propidium iodide staining based flow cytometry (reference value: 2.9 +/- 1.1%); format: functional; summary of the method: as §1
HepG2 [3] = test: Induction of cell cycle arrest on human HepG2 cells assessed as accumulation at G1 phase at 20 uM after 24 hrs by propidium iodide staining based flow cytometry (reference value: 66.5 +/- 1.4%); format: functional
HepG2 [4] = test: Induction of cell cycle arrest on human HepG2 cells assessed as accumulation at G1 phase at 50 uM after 24 hrs by propidium iodide staining based flow cytometry (reference value: 66.5 +/- 1.4%); format: functional
HepG2 [5] = test: Induction of cell cycle arrest on human HepG2 cells assessed as accumulation at S phase at 20 uM after 24 hrs by propidium iodide staining based flow cytometry (reference value: 17.0 +/- 2.9%); format: functional
HepG2 [6] = test: Induction of cell cycle arrest on human HepG2 cells assessed as accumulation at S phase at 50 uM after 24 hrs by propidium iodide staining based flow cytometry (reference value: 17.0 +/- 2.9%); format: functional; summary of the method: as §1
HepG2 [7] = test: Induction of cell cycle arrest on human HepG2 cells assessed as accumulation at G2/M phase at 20 uM after 24 hrs by propidium iodide staining based flow cytometry (reference value: 16.5 +/- 1.6%); format: functional
HepG2 [8] = test: Induction of cell cycle arrest on human HepG2 cells assessed as accumulation at G2/M phase at 50 uM after 24 hrs by propidium iodide staining based flow cytometry (reference value: 16.5 +/- 1.6%); format: functional
HepG2 [9] = test: Induction of cell cycle arrest on human HepG2 cells assessed as accumulation at subG1 phase at 20 uM after 48 hrs by propidium iodide staining based flow cytometry (reference value: 1.7 +/- 0.5%); format: functional; summary of the method: as §1
HepG2 [10] = test: Induction of cell cycle arrest on human HepG2 cells assessed as accumulation at subG1 phase at 50 uM after 48 hrs by propidium iodide staining based flow cytometry (reference value: 1.7 +/- 0.5%); format: functional; summary of the method: as §1
HepG2 [11] = test: Induction of cell cycle arrest on human HepG2 cells assessed as accumulation at G1 phase at 20 uM after 48 hrs by propidium iodide staining based flow cytometry (reference value: 62.7 +/- 0.5%); format: functional
HepG2 [12] = test: Induction of cell cycle arrest on human HepG2 cells assessed as accumulation at G1 phase at 50 uM after 48 hrs by propidium iodide staining based flow cytometry (reference value: 62.7 +/- 0.5%); format: functional
HepG2 [13] = test: Induction of cell cycle arrest on human HepG2 cells assessed as accumulation at S phase at 20 uM after 48 hrs by propidium iodide staining based flow cytometry (reference value: 9.3 +/- 13.2%); format: functional; summary of the method: as §1
HepG2 [14] = test: Induction of cell cycle arrest on human HepG2 cells assessed as accumulation at S phase at 50 uM after 48 hrs by propidium iodide staining based flow cytometry (reference value: 9.3 +/- 13.2%); format: functional; summary of the method: as §1
HepG2 [15] = test: Induction of cell cycle arrest on human HepG2 cells assessed as accumulation at G2/M phase at 20 uM after 48 hrs by propidium iodide staining based flow cytometry (reference value: 28.0 +/- 13.8%); format: functional
HepG2 [16] = test: Induction of cell cycle arrest on human HepG2 cells assessed as accumulation at G2/M phase at 50 uM after 48 hrs by propidium iodide staining based flow cytometry (reference value: 28.0 +/- 13.8%); format: functional
MCF7 = test: Antiproliferative activity against human MCF7 cells assessed as inhibition of cell proliferation after 72 hrs by MTT assay; format: functional, cell-based
Summary of the method: (§2)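 Cells grown as monolayers in DMEM with 10% FBS, 2 mM L-glutamine, penicillin/streptomycin, 37 °C, 5% CO2. Seeded at 5000/well on day 0. Compounds added after 24 h as five serial dilutions (0,01 to 100 µM), DMSO ≤0.1%, then 72 h. MTT read-out converted to percentage growth. IC50 by linear regression; quadruplicates in three experiments.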

[17] = (§3) Antiproliferative activity against human SW620 cells assessed as inhibition of cell proliferation after 72 hrs by MTT assay; format: functional, cell-based, SW-620; conditions: Homo sapiens, SW-620, 72 h; summary of the method: as §2
SW-620 = test: as §3; format: functional, cell-based; summary of the method: as §2
HepG2 [18] = test: Antiproliferative activity against human HepG2 cells assessed as inhibition of cell proliferation after 72 hrs by MTT assay; format: functional, cell-based; summary of the method: as §2
BJ = test: Antiproliferative activity against human BJ cells assessed as inhibition of cell proliferation after 72 hrs by MTT assay; format: cell-based; conditions: 72 h; summary of the method: as §2
HeLa = test: Antiproliferative activity against human HeLa cells assessed as inhibition of cell proliferation after 72 hrs by MTT assay; format: functional, cell-based; summary of the method: as §2
Hep G2 (human) [19] = test: Induction of apoptosis in human HepG2 cells assessed as induction of apoptotic bodies at 50 uM after 24 hrs by Annexin V-Fluos staining based fluorescent microscopy
Hep G2 (human) [20] = test: Induction of apoptosis in human HepG2 cells assessed as induction of cytoplasmic shrinkage at 50 uM after 24 hrs by Annexin V-Fluos staining based fluorescent microscopy

Compound: N#Cc1ccc(/N=C2\c3ccccc3CN2c2ccc(C#N)cn2)nc1
- Activity (HepG2 [1]): 6.6%
- Activity (HepG2 [2]): 6.7%
- Activity (HepG2 [3]): 58.1%
- Activity (HepG2 [4]): 57.4%
- Activity (HepG2 [5]): 21.5%
- Activity (HepG2 [6]): 26.4%
- Activity (HepG2 [7]): 20.4%
- Activity (HepG2 [8]): 16.2%
- Activity (HepG2 [9]): 5.7%
- Activity (HepG2 [10]): 8.4%
- Activity (HepG2 [11]): 61%
- Activity (HepG2 [12]): 61.2%
- Activity (HepG2 [13]): 19.5%
- Activity (HepG2 [14]): 18.5%
- Activity (HepG2 [15]): 19.5%
- Activity (HepG2 [16]): 20.3%
- inhibition (MCF7): Dose-dependent effect
- IC50 (MCF7; Homo sapiens, MCF7, 72 h): 71.2 µM
- IC50 [17]: > 100 µM
- inhibition (SW-620): Dose-dependent effect
- inhibition (HepG2 [18]): Dose-dependent effect
- IC50 (HepG2 [18]; HepG2, 72 h): 9.41 µM
- IC50 (BJ; Homo sapiens, BJ): 63.8 µM
- inhibition (INH) (BJ; human, bj): Dose-dependent effect
- inhibition (HeLa): Dose-dependent effect
- IC50 (HeLa; Homo sapiens, HeLa, 72 h): 8.81 µM
- Activity (Hep G2 (human) [19]): inactive
- Activity (Hep G2 (human) [20]): inactive
